Article PMC8995400 (Drug delivery and translational research, 2021)

Key:
[1] = tested on: Hec50co cells; test: Cell viability; assay type: cell-based, human; conditions: PD98059 alone
[2] = tested on: Hec50co cells; test: Cell cycle analysis by flow cytometry; assay type: cell-based, human
Outline: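 Hec50co cells seeded at 5×10^3 cells/well in complete DMEM and held 24 hr at 37°C, 5% CO2. They were then exposed 24 hr to taxane (5 or 10 nM), MEK inhibitor (25 μM) or both. Cells were PBS-washed, trypsinized, fixed in ice-cold 70% ethanol 30 min at 4°C, then taken up in PBS with 1% NP40 and 100 μg/mL RNase at 37°C for 30 min. Flow cytometry gave % cells per phase; mean ± SD, n = 3.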

[3] = Plasma pharmacokinetics after IV injection in mice; assay type: in vivo, BALB/CJ mice; conditions: for C0 / clearance / MRT inf / half-life / Vd: BALB/CJ, mouse, iv, 113 ug; for clearance: Cl; for MRT inf: MRT0-inf; for Vd: Vss
Outline: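 Same IV dosing of mice (113 μg, solution or nanoparticle-loaded), sampled 5, 30, 60, 120, 180 and 360 min. Blood was spun at 10,600 xg for 5 min, and plasma was extracted and assayed by C18 HPLC-UV (methanol:water 70:30, 0.1% TFA, 320 nm). Concentration–time data were analysed in PK Solver by non-compartmental, 1- and 2-compartment models. n = 3, mean ± SD.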

[4] = Biodistribution of PD98059 in mouse organs after IV injection; assay type: in vivo, BALB/CJ mice; conditions: mice; for AUC0-6: IV
Outline: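 BALB/CJ mice (8 weeks, 20–23 g) got 113 μg test compound as solution, or as loaded PAMAM-coated PLGA-PEG nanoparticles (3 mg, equivalent dose), IV retro-orbitally. Organs were taken at 5–360 min, rinsed, bead-homogenised in PBS with 7-hydroxyflavone internal standard, and ethyl acetate-extracted. Levels were measured by C18 HPLC-UV at 320 nm against the area ratio to standard. n = 3, mean ± SD.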

[5] = rats, 2-compartment open model; cited from earlier work
[6] = in 24 h; cited from earlier work
[7] = Non compartment model, IV, mice
[8] = One-compartment model, IV, mice
[9] = Two-compartment model, IV, mice

In the case of `COc1cccc(-c2cc(=O)c3ccccc3o2)c1N` [PD98059, 2-(2-Amino-3-methoxyphenyl)-4H-1-benzopyran-4-one], the cytotoxicity ([1]; 5 μM) is reported as 3.8%, the cytotoxicity ([1]; 10 μM) is reported as 5.3% and the cytotoxicity ([1]; 25 μM) is reported as 17%. The “cells at the G0/G1 phase” value ([2]; 25 μM PD98059, 24 hr) was 63.04%, the C0 ([3]; C0, Non compartment model, mice) was 2910 ng/mL and the C0 ([3]; C0, One-compartment model, mice) was 2630 ng/mL. For the same compound, the C0 ([3]; C0, Two-compartment model, mice) was 3150 ng/mL, the clearance ([3]; Non compartment model, mice) was 0.31 mL/min and the clearance ([3]; One-compartment model, mice) was 1.25 mL/min. The clearance ([3]; Two-compartment model, mice) was 0.29 mL/min, the MRT inf ([3]; Non compartment model, mice) was 7.29 h and the MRT inf ([3]; One-compartment model, mice) was 0.503 h. The MRT inf ([3]; Two-compartment model, mice) was 9.26 h, the half-life ([3]; T1/2(α), Two-compartment model, mice) was 0.151 h and the half-life ([3]; T1/2(β), Two-compartment model, mice) was 7.13 h. For the same compound, the half-life ([3]; T1/2, Non compartment model, mice) was 5.25 h, the half-life ([3]; T1/2, One-compartment model, mice) was 0.348 h and the Vd [3, 7] was 0.136 L. The Vd [3, 8] was 0.0379 L, the Vd [3, 9] was 0.163 L and the K ([3]; Non compartment model, IV 113 μg PD98059, mice) was 0.0022 min⁻¹. The AUC0-inf [3, 7] was 320.68 μg x min/mL, the AUC0-t [3, 7] was 175.72 μg x min/mL and the AUMC0-inf [3, 7] was 140,206.69 μg x min^2/mL. It also gave a V [3, 7] of 141.65 mL, an AUC0-inf [3, 8] of 79.61 μg x min/mL and an AUC0-t [3, 8] of 79.61 μg x min/mL. The AUMC0-inf [3, 8] was 2,402.29 μg x min^2/mL, the K [3, 8] was 0.033 min⁻¹ and the V [3, 8] was 37.90 mL. For the same compound, the A [3, 9] was 2.65 µg/mL, the AUC0-inf [3, 9] was 340.78 μg x min/mL and the AUC0-t [3, 9] was 170.01 μg x min/mL. For the same compound, the AUMC0-inf [3, 9] was 189,279.12 μg x min^2/mL, the B [3, 9] was 0.49 µg/mL and the K10 [3, 9] was 0.0092 min⁻¹. For the same compound, the K12 [3, 9] was 0.055 min⁻¹, the K21 [3, 9] was 0.013 min⁻¹ and the V [3, 9] was 31.72 mL. For the same compound, the α [3, 9] was 0.076 min⁻¹, the β [3, 9] was 0.0016 min⁻¹ and the “maximum PD98059 level in the brain” value ([4]; 5 minutes following IV injection) was “about 3 μg/g”. It also gave an AUC0-6 ([4]; Brain) of 334.25 μg x min/mL, an AUC0-6 ([4]; Heart) of 160.37 μg x min/mL and an AUC0-6 ([4]; Kidney) of 301.47 μg x min/mL. The AUC0-6 ([4]; Liver) was 125.38 μg x min/mL, the AUC0-6 ([4]; Lung) was 459.51 μg x min/mL and the AUC0-6 ([4]; Muscle) was 129.86 μg x min/mL. For the same compound, the AUC0-6 ([4]; Pancreas) was 177.37 μg x min/mL, the AUC0-6 ([4]; Spleen) was 129.72 μg x min/mL and the distribution half-life [5] was “less than 10 minutes”. The “free PD98059 dissolved” value [6] was “more than 80%”.

With `CC(=O)O[C@H]1C(=O)[C@@]2(C)[C@H]([C@H](OC(=O)c3ccccc3)[C@]3(O)C[C@H](OC(=O)[C@H](O)[C@@H](NC(=O)c4ccccc4)c4ccccc4)C(C)=C1C3(C)C)[C@]1(OC(C)=O)CO[C@@H]1C[C@@H]2O` [PTX, paclitaxel] the “cells at the G2/M phase” value ([2]; 5 nM PTX + 25 μM PD98059, 24 hr) was 42.15%, the “cells at the G2/M phase” value ([2]; 5 nM PTX, 24 hr) was 37.2% and the “cells at the G2/M phase” value ([2]; 10 nM PTX + 25 μM PD98059, 24 hr) was 74.99%. For the same compound, the “cells at the G2/M phase” value ([2]; 10 nM PTX, 24 hr) was 45.74%.
